Compound activity (PubChem BioAssay)
WT yeast gro inh – growth inhibition of WT yeast, mitochondrial fusion screen | mitochondrial fusion phenotypic screen, WT strain | inhibition, % at 10 µM | actives 2.1% (n = 190,000); in the data active = inhibition above about 58%; tested in S. cerevisiae
Biofilm kill mix – mixtures killing C. albicans biofilm; C. albicans biofilm persisters + clotrimazole, fluorescence viability; primary screen in compound mixtures of four per well; inhibition, % at 7.6 µM; actives 0.02% (n = 120,000); AID 1242;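 active = inhibition above 30.3% in the primary screen of four-compound pools, then above 30% when the compound was retested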;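 also: compounds exposed to preformed 24 h biofilms for 48 h; 0% = untreated biofilm control and 100% = clotrimazole plus chlorhexidine kill blank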
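Probe or stimulus – Clotrimazole 50 µg/mL co-treatment · System – C. albicans biofilms · Schedule – 24 h biofilm formation, then 48 h compound exposure, 37 °C · Evaluation – percent inhibition of biofilm viability · Technique – 2-h Alamar Blue fluorescence, 535/590 nm excitation/emission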
RAM inhibit – blocks the yeast RAM network. actives 1.8% (n = 190,000). AID 868. inhibition, % at 50 µM. S. cerevisiae dse1pr::URA3 reporter, 5-FOA growth OD615, 2 d; analog-sensitive cbk1-as2 kinase mutant strain;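 active = inhibition above a set limit, 3 SD over mean compound inhibition, cut at about 8.4% in these data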;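 also: 0% = DMSO-only wells with no growth and 100% = 10 µM 1-NA-PP1 full growth; inhibition rescues growth on 5-FOA so higher OD means more RAM inhibition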
Arbovirus anti – blocks arbovirus infection; arbovirus infection cell-based antiviral screen; inhibition, % at 10 µM; actives 0.37% (n = 200,000); AID 1251; in the data active = inhibition above about 30%
NCF1 inh – p47phox (human) inhibition; P14598; p47phox/p22phox peptide binding, fluorescence polarization, 2 h; inhibition, % at 24.7 µM; actives 0.53% (n = 220,000); AID 1274;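 active = inhibition above about 30%, limit read from the data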;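 also: 0% = p47phox with labelled peptide and 100% = labelled peptide alone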
Hck Nef HTS – blocks Nef-activated human Hck kinase | Recombinant Hck-YEEI plus Nef, Z-Lyte FRET kinase assay | inhibition, % at 20 µM | actives 0.68% (n = 220,000) | AID 463187 | P08631;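 active = Hck-Nef kinase inhibition above about 50%, limit read from the data; inactive = inhibition below that limit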;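 also: 0% = DMSO with Hck plus Nef and 100% = Hck alone without Nef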
Target sequence (P08631 whole entry, looked up): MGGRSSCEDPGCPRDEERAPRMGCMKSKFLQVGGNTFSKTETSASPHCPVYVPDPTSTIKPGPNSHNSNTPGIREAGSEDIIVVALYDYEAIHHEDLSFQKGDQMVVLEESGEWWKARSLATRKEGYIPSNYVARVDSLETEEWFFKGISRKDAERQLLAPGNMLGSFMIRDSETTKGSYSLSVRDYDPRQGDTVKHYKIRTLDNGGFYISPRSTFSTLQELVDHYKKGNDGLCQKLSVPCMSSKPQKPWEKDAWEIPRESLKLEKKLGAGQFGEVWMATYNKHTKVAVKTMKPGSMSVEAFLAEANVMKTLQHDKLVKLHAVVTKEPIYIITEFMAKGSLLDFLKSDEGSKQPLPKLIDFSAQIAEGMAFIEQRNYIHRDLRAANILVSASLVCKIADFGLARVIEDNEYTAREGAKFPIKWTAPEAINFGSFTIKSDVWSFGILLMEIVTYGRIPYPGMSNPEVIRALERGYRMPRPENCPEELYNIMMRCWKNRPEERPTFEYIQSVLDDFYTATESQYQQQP
* marks the source's active call; other numbers are inactive results; . = not tested or not shown. This is a sample that favours compounds with a hit; in the whole collection about 4.6% have one here.

SMILES	WT yeast gro inh	Biofilm kill mix	RAM inhibit	Arbovirus anti	NCF1 inh	Hck Nef HTS
O=C(Cc1c(O)c2ccccc2[nH]c1=O)NCc1ccccc1F	60.0*	.	3.0	-1.5	-1.3	5.2
S=C(NCc1ccco1)Nc1ccc(Cl)c(Cl)c1	-2.4	.	0.3	-34.6	-29.6	1.9
O=C(O)CC(CNS(=O)(=O)c1cccc2nsnc12)c1ccccc1 (centres undefined)	-29.4	-5.1	1.8	16.2	2.1	12.7
CC(C)(C)C(=O)Cn1c(=N)n(Cc2ccccc2)c2ccccc21	70.5*	.	1.2	0.2	-13.5	-6.1
CCC(C)NC(=S)N1CCN(C(c2ccccc2)c2ccccc2)CC1 (centres undefined)	69.2*	15.7	-0.7	14.2	-3.0	-4.7
Cc1nc(-c2ccncc2)sc1C(=O)Nc1ccc(Br)cc1	-4.6	6.3	0.7	1.3	-1.2	-6.9
CCC(C)(C(=O)NC1CCCC1)N(C(=O)CNC(=O)c1ccccc1)c1c(C)n(C)n(-c2ccccc2)c1=O (centres undefined)	8.4	14.3	3.5	-1.8	3.9	21.4
Cc1c(C(=O)OCC(=O)N(C)C2CCS(=O)(=O)C2)oc2ccc(Br)cc12 (centres undefined)	.	11.2	.	.	8.6	-3.4
COc1ccc(-c2csc(-c3ccccc3)n2)c(OC)c1	72.7*	9.1	2.6	2.8	-8.7	-7.6
CCOC(=O)c1sc(NC(=O)CSc2nccc(C)n2)c(C#N)c1C	-3.4	.	0.9	-15.3	-6.9	-0.1
Cc1c(C(=O)OC(C)C)[nH]c2c1C(=O)CC(C)(C)C2	2.8	.	-1.1	-9.2	-6.6	0.8
COc1ccc2cc3cc(C(=O)NCCCN4CCc5ccccc5C4)sc3nc2c1	35.3	-7.7	0.3	-20.9	73.0*	3.7
CCOC(=O)c1ccc(N2CCN(c3ccccc3F)CC2)c(NC(=O)Nc2ccccc2)c1	-37.6	-7.7	2.7	31.4*	9.3	2.4
Cc1ccccc1NC(=O)NC1(C(=O)NCCCN2CCOCC2)CCCCC1	-1.8	-3.2	0.1	3.2	2.2	3.5
Cc1cccc(Cn2c(C(=O)OC(C)C)cc3c2ccn3C)c1	34.2	.	11.2*	2.7	-22.6	-21.0
CC(C)COc1ccc(C(=O)Nc2sc3c(c2C(=O)O)CC(C)(C)OC3)cc1	-10.2	19.3	3.5	60.7*	-6.1	17.9
COc1ccc(-c2nnc(CSc3nc4ccccc4c(=O)n3CC(C)C)o2)cc1OC	5.4	.	3.1	-0.2	36.8*	1.2
CCOC(=O)c1ccc(NC(=O)c2cc(OC)c(OC)c(OC)c2Br)cc1	30.9	12.7	0.7	-0.1	-1.9	-1.3
O=C(Cc1ccc(Cl)cc1Cl)OCC(=O)N1CCN(C(=O)c2ccco2)CC1	.	9.8	0.4	3.0	-1.6	21.0
O=C(COc1ccc(Cl)cc1Cl)NC(=O)N1CCCCC1	20.9	.	1.6	3.6	-5.2	-2.0
COc1ccccc1CN(C(=O)CCl)C(C(=O)NC1CCCCC1)c1ccncc1 (centres undefined)	-0.2	15.6	1.8	23.0	43.1*	2.9
CC(=O)c1cccc(NC(=O)c2ccc(C)o2)c1	13.7	12.1	0.4	11.1	1.7	20.7
Cc1c(C(=O)O)sc2nc(SCC(=O)Nc3ccc(S(=O)(=O)NC(C)(C)C)cc3)[nH]c(=O)c12	-11.8	23.8	8.5*	2.5	-3.9	22.5
CCOc1ccc(Nc2nc(N)nc(CSC(=S)N3CCOCC3)n2)cc1	.	0.4	.	.	125.5*	1.2
CCn1c(C(=O)NCCCc2ccccc2)cc2sccc21	40.4	10.2	10.3*	21.7	2.6	-0.3
SMILES	WT yeast gro inh	Biofilm kill mix	RAM inhibit	Arbovirus anti	NCF1 inh	Hck Nef HTS
COc1cccc(-c2cc(C(=O)NCc3cccs3)no2)c1	.	14.4	.	.	-4.5	15.5
O=C1CC(N(CCc2ccccc2)C(=S)Nc2ccccc2)C(=O)N1c1ccccc1 (centres undefined)	70.8*	12.5	7.6	-42.7	-19.6	3.2
CCSc1nc(C2CC2)cc(-c2ccco2)c1C#N	18.2	.	10.4*	2.3	-23.1	-18.5
COc1cccc(NC(=O)c2cc(-c3ccncc3)nc3c(C)cc(C)cc23)c1	19.2	11.5	-0.6	10.2	-28.0	4.3
CCc1c(C)nc(SCC(=O)Nc2nc(-c3ccc(OC)cc3)cs2)[nH]c1=O	-8.0	7.5	10.8*	1.4	-6.6	11.5
O=C(COc1ccccc1)NNc1c2ccccc2nc2ccccc12	42.4	.	3.8	12.8	-15.4	1.1
O=C(COC(=O)C(Cc1ccccc1)NC(=O)c1ccc(Cl)cc1)c1ccc(Cl)cc1 (centres undefined)	9.8	13.5	9.1*	-4.4	-35.0	3.6
